Assay outcomes as filed in PubChem BioAssay.
This is a sample that favours compounds with a hit; in the whole collection about 2.3% have one here.
MC4R ag barr: agonists of human melanocortin 4 receptor (MC4R) beta-arrestin; P32245; U2OS MC4R beta-arrestin complementation, luminescence; percent of melanotan II response, DMSO zero; activation, % at 8.9 µM; 0.98% of 360,000 active;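 active = activation above a per-plate cutoff, the mean activation of sample wells on that plate plus 3 SD, cut at about 8% in these data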
Target sequence (P32245 whole entry, looked up): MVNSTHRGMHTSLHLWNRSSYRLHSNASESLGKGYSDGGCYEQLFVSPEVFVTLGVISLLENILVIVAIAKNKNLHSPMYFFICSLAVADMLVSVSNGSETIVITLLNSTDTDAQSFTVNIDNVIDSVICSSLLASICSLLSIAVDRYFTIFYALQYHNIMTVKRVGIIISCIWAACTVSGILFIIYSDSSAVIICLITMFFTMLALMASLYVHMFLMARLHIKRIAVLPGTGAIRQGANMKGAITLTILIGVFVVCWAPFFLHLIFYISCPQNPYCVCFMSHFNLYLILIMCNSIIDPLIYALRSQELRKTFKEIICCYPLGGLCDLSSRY
MC4R antagonist: antagonists of human melanocortin 4 receptor (MC4R) | P32245 | MC4R-expressing cells, MTII-stimulated cAMP, LANCE TR-FRET | inhibition, % at 6.5 µM | 0.48% of 360,000 active | AID 540295;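 active = inhibition above its plate's cutoff, the mean of tested wells on that plate plus 3 SD, cut at about 29% in these data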;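 note: 0% = Melanotan II alone and 100% = Melanotan II plus saturating MCL0020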
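Assay system: U2OS cells stably expressing human melanocortin 4 receptor (MC4R) / Dosing: 6.5 µM / Timing: compound 30 min, challenge 1 h, detection 1 h / Measured by: Eu-cAMP/anti-cAMP TR-FRET, emission 671 nm / Replicates: singlicate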
MsrA inhibitor: inhibitors of bovine MsrA | purified bovine MsrA, absorbance read-out | AID 651718 | 0.75% of 360,000 active | inhibition, % at 15.5 µM; in the data active = inhibition above about 4.5%;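 note: 0% = vehicle wells with enzyme and 100% = reference inhibitor wells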
bovine MsrA act: activators of bovine methionine sulfoxide reductase A; purified bovine MsrA, absorbance read-out; activation, % at 10.6 µM; 0.3% of 360,000 active; in the data active = activation above about 7.5%;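 note: 0% = vehicle and 100% = reference activator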
cAMP nonselect: counter-screen for MC4R antagonists: nonselective cAMP signaling inhibitors. 26% of 1,600 active. inhibition, % at 6.5 µM. shares compounds with MC4R antagonist. parental U2OS, forskolin cAMP, LANCE TR-FRET. AID 602193;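 active = mean inhibition over triplicates above the low-control well mean plus 3 SD, set per campaign, cut at about 13% in these data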;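 note: signal is single emission at 671 nm which falls as cellular cAMP rises; 0% = forskolin-stimulated wells and 100% = buffer without forskolin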
MC4R cAMP antag: human MC4R cAMP antagonism confirmation | shares compounds with MC4R antagonist | MC4R-expressing cells, MTII-stimulated cAMP, TR-FRET | inhibition, % at 6.5 µM | 27% of 1,600 active; in the data active = inhibition above about 29%;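 note: 0% = agonist stimulated wells alone and 100% = agonist stimulated wells plus saturating reference antagonist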
Numbers without * were called inactive; . = not tested or not shown; + = active, no number.

SMILES	MC4R ag barr	MC4R antagonist	MsrA inhibitor	bovine MsrA act	cAMP nonselect	MC4R cAMP antag
CC1(C)CC(NC(=O)c2ccc(F)cc2)CC(C)(C)N1	-0.1	-1.4	0.3	-2.8	.	.
CCCNC(=O)c1ccc(N2CCC3(CC2)CC(c2ccccc2)=NO3)c(NC(=O)c2ccco2)c1	-1.3	33.4*	0.8	-0.6	5.4	17.0
O=C(Nc1nc(-c2ccccn2)cs1)c1cc(Cl)ccc1[N+](=O)[O-]	-1.4	29.1*	0.3	2.3	32.2*	18.2
CCOC(=O)c1cnc2ccc(OCC)cc2c1NCc1ccccc1	-0.3	34.8*	-2.0	-0.3	7.4	21.5
Cc1ccc(-n2cccc2/C=C2\C(=N)N3N=C(C(C)C)SC3=NC2=O)cc1	-1.6	72.8*	0.7	-0.7	-2.6	19.5
O=[N+]([O-])c1nn(-c2ccccc2)[n+]([O-])c1N1CCN(c2ccccc2)CC1	-1.8	12.4	0.5	-1.4	.	.
Cc1ccn2c(=O)nc(SCC(=O)OCc3ccccc3)nc2c1	-1.5	-1.4	1.3	-4.5	.	.
Cc1ccc(NC(=O)CN(C)C(=O)Cn2ncc(Cl)c(Cl)c2=O)cc1	-0.7	29.8*	0.3	-2.2	25.6*	24.4
Cc1cc2nccc(-c3ccc(Cl)c([N+](=O)[O-])c3)n2n1	1.2	40.9*	0.8	-6.2	-10.7	28.8*
Cc1cccc(NC(=O)C2=C(O)c3ccccc3N(C)S2(=O)=O)c1	0.6	-1.2	1.6	-8.3	.	.
O=C1NC[C@H](c2ccccc2)OC(=O)[C@@H](Cc2ccc(F)cc2)C/C=C\C[C@H]1CC(=O)N(CCO)Cc1ccccc1	-1.1	45.5*	-0.4	5.9	2.1	22.1
O=C(CN1C(=O)S/C(=C\C=C\c2ccccc2)C1=O)NC1CCS(=O)(=O)C1 (stereo not drawn)	-3.8	-19.4	3.0	-7.5	.	.
COc1ccc(CC(=O)N(Cc2ccccc2)c2cccc(C)c2)cc1OC	-2.8	3.0	-0.9	-3.1	.	.
O=C(O)c1ccc(/C=C2\COc3ccccc3C2=O)cc1	-3.0	36.2*	3.7	-0.2	5.1	6.0
O=C(N/N=C\c1cc2c(cc1[N+](=O)[O-])OCO2)c1cccs1	-3.8	-5.3	0.6	-3.4	.	.
C#CCOCCOCCOCCNc1nc(N2CCN(C(=O)CCCCCCCCCCNC(=O)[C@H]([C@@H](C)CC)n3cc(CCCCN=C(N)N)nn3)CC2)nc(N2CCN(C(=O)CCCCCCCCCCNC(=O)[C@@H]([C@H](C)O)n3cc(C)nn3)CC2)n1	-0.8	38.0*	.	-5.7	19.5*	55.2*
CCc1nnc(NS(=O)(=O)c2ccc(N/C=C/C(=O)c3ccc(C)cc3)cc2)s1	-1.0	8.8	0.2	-1.1	.	.
Cc1c(C(=O)OCC(=O)Nc2ccc(S(N)(=O)=O)cc2)oc2c1ccc1ccccc12	2.5	35.2*	0.2	-3.3	2.5	-5.3
COCCNC(=O)c1ccccc1NC(=O)Nc1ccccc1	-0.3	30.8*	-0.4	-1.8	3.0	10.7
O=C(Oc1ccccc1C(=O)Nc1ccccc1)c1ccc(Br)c([N+](=O)[O-])c1	-1.0	35.8*	0.2	1.3	11.8	18.2
CCOCC(=O)Nc1nc2ccccc2s1	-3.1	2.4	-0.1	-0.1	.	.
CC1=NN(C(C#N)c2ccc(F)cc2)C(c2ccccc2)C1 (stereo not drawn)	0.7	5.5	1.1	-3.2	.	.
OC(COc1ccccc1F)CN1CCC(Cc2ccccc2)CC1 (stereo not drawn)	1.6	-6.5	1.2	-7.6	.	.
COc1ccc2[nH]c3c(=S)nc[nH]c3c2c1	-1.7	37.8*	4.4	2.6	4.5	12.7
C=CC[C@H](CC(=O)N[C@H](CO)Cc1ccccc1)C(=O)N[C@H](COC(=O)[C@@H](CC=C)Cc1ccc(F)cc1)Cc1c[nH]c2ccccc12	-1.0	-3.6	.	-4.5	.	.
SMILES	MC4R ag barr	MC4R antagonist	MsrA inhibitor	bovine MsrA act	cAMP nonselect	MC4R cAMP antag
CCN(c1ccccc1)S(=O)(=O)c1ccc(OC)c(NC(=O)CNC)c1	-0.1	1.1	0.0	-4.2	.	.
CC(C)(C)c1cc(C(c2cccnc2)N2CCN(CCO)CC2)cc(C(C)(C)C)c1O (stereo not drawn)	-2.6	28.6*	-0.7	-6.7	9.6	19.4
Cc1cccc(N2CC(C(=O)Nc3ccc(S(=O)(=O)N4CCOCC4)cc3)CC2=O)c1 (stereo not drawn)	1.8	30.4*	1.1	-2.2	1.4	5.2
Cc1cc(C)c2sc(N(CCN(C)C)C(=O)c3c(F)cccc3F)nc2c1	-0.2	7.7	-0.5	3.5	.	.
NC(=S)Nc1cccc(F)c1	0.8	28.8*	0.0	-0.7	-3.0	-4.4
CN(Cc1ccccc1)c1nc(N)nc(Cl)c1C=O	-1.4	33.7*	0.2	-0.2	17.5*	7.9
CCOC(=O)c1ccc(NC(=O)NCCc2ccccc2OC)cc1	-3.8	-0.3	-0.2	0.7	.	.
O=C(c1cc(-c2ccccc2Cl)nc2ccccc12)N1CCN(c2ccccc2O)CC1	-4.2	0.1	0.1	-2.1	.	.
O=C(NCCN1CCOCC1)C12CC3CC(C1)CC(c1ccccc1)(C3)C2	0.3	1.4	1.1	-8.4	.	.
COc1cc(-c2nnc(SCC#CCO)o2)cc(OC)c1OC	-0.2	-1.2	-0.4	-1.3	.	.
CCCCCCCC1CC(=O)C=C(C)C1C(=O)OCC (stereo not drawn)	2.6	12.2	1.6	-2.1	.	.
CC(=O)Oc1ccc2nc(-c3ccco3)oc(=O)c2c1	0.1	33.8*	0.1	-0.1	12.7	39.2*
O=[N+]([O-])c1cc(-c2csc(NCCc3nc4cc(Cl)c(Cl)cc4n3CCCO)n2)ccc1Cl	-1.6	33.2*	0.7	-3.9	15.6*	20.2
CCOc1ccc2nc(N(CCN(C)C)C(=O)/C=C/c3cccs3)sc2c1	-2.4	-4.5	.	-1.9	.	.
O=C1C=CC(=O)N1CCNc1ncc(C(F)(F)F)cc1Cl	-1.5	52.8*	0.8	-11.3	-4.6	23.7
CC(C)(C)Nc1nc(Cl)nc(N(C#N)CN2C(=O)c3ccccc3S2(=O)=O)n1	-0.9	35.5*	0.4	-13.2	24.9*	51.0*
COc1ccccc1NS(=O)(=O)c1ccc2oc(SC3CCOC3=O)nc2c1 (stereo not drawn)	-2.3	43.9*	.	0.2	35.8*	66.7*
O=C(O)c1ccccc1C(=O)c1cccc2c(Br)cccc12	-3.0	+	0.2	-3.4	+	+
CN(CC(=O)Nc1cccc(F)c1)C(=O)c1ccc(C2SCCS2)cc1	-1.8	9.2	1.3	-0.9	.	.
CC(c1ccccc1C(O)(c1ccccc1)c1ccccc1)N(C)C (stereo not drawn)	4.2	29.5*	-0.1	-3.5	-8.7	2.9
COc1ccccc1C(O)(c1ccccc1)c1ccccc1OC	3.2	-1.5	-0.8	-3.5	.	.
C=C(C)[C@@H]1C2=CC(C(=O)OC)=C(C[C@H](C(=C)C)[C@H]3O[C@H]3C3=C[C@H]1OC3=O)O2	-0.2	36.4*	1.1	0.9	13.6*	44.9*
CCC(CC)C(=O)Nc1nnc(S(=O)(=O)Nc2ccc(OC)cc2)s1	-1.4	-1.6	0.5	-9.9	.	.
